Source: ChEMBL document CHEMBL3739417, “Synthesis and biological evaluation of novel 4,5-disubstituted 2H-1,2,3-triazoles as cis-constrained analogues of combretastatin A-4” (2015)

How the values were obtained:
Format in all cases: functional
[1] = Growth inhibition of human SKOV3 cells after 48 hrs by sulforhodamine B assay; conditions: SK-OV-3, 48 h
Summary of the method: (§1)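 NCI-60 panel screen by SRB assay (Rubinstein method). Percentage growth taken from optical density of SRB colour, read before and 48 hrs after exposure to compound or vehicle control. All analogues first screened at 10^-5 M. Analogues giving 60% growth inhibition at that level in at least eight lines then went to a five-concentration dose-response study.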

[2] = tested on: NCI-H460; test: Growth inhibition of human NCI-H460 cells after 48 hrs by sulforhodamine B assay; conditions: NCI-H460, 48 h; summary of the method: as §1
[3] = Growth inhibition of human HOP62 cells after 48 hrs by sulforhodamine B assay; conditions: HOP-62, 48 h; summary of the method: as §1
[4] = Growth inhibition of human IGROV1 cells after 48 hrs by sulforhodamine B assay; conditions: IGROV-1, 48 h; summary of the method: as §1
[5] = tested on: MDA-MB-435; test: Growth inhibition of human MDA-MB-435 cells after 48 hrs by sulforhodamine B assay; conditions: MDA-MB-435, 48 h
Summary of the method: (§2)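 NCI-60 sulforhodamine B screen. Compounds were first tested at a single dose of 10⁻⁵ M; hits, defined as ≥60% growth inhibition in at least eight lines, went on to a five-concentration dose–response. SRB optical density was read before and 48 h after exposure to compound or vehicle. Percentage growth was calculated from OD.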

[6] = tested on: MDA-MB-231; test: Growth inhibition of human MDA-MB-231 cells after 48 hrs by sulforhodamine B assay; conditions: MDA-MB-231, 48 h; summary of the method: as §1
[7] = tested on: KM12; test: Growth inhibition of human KM12 cells after 48 hrs by sulforhodamine B assay; conditions: KM12, 48 h; summary of the method: as §1
[8] = tested on: ACHN; test: Growth inhibition of human ACHN cells after 48 hrs by sulforhodamine B assay; summary of the method: as §1
[9] = Growth inhibition of human HCT15 cells after 48 hrs by sulforhodamine B assay; conditions: HCT-15, 48 h; summary of the method: as §1
[10] = Growth inhibition of human DU145 cells after 48 hrs by sulforhodamine B assay; conditions: DU-145, 48 h; summary of the method: as §1
[11] = tested on: U-251; test: Growth inhibition of human U251 cells after 48 hrs by sulforhodamine B assay; conditions: U-251, 48 h; summary of the method: as §1
[12] = tested on: HT-29; test: Growth inhibition of human HT-29 cells after 48 hrs by sulforhodamine B assay; conditions: HT-29, 48 h; summary of the method: as §1
[13] = tested on: MCF7; test: Growth inhibition of human MCF7 cells after 48 hrs by sulforhodamine B assay; conditions: MCF7, 48 h; summary of the method: as §1
[14] = Growth inhibition of human SF268 cells after 48 hrs by sulforhodamine B assay; conditions: SF-268, 48 h; summary of the method: as §1
[15] = Growth inhibition of human LOXIMVI cells after 48 hrs by sulforhodamine B assay; conditions: LOX IMVI; summary of the method: as §1
[16] = tested on: A549; test: Growth inhibition of human A549/ATCC cells after 48 hrs by sulforhodamine B assay; conditions: A549, 48 h; summary of the method: as §1
[17] = Growth inhibition of human SNB75 cells after 48 hrs by sulforhodamine B assay; conditions: SNB-75, 48 h; summary of the method: as §1
[18] = Growth inhibition of human HCC2998 cells after 48 hrs by sulforhodamine B assay; conditions: HCC 2998, 48 h; summary of the method: as §1
[19] = Growth inhibition of human UO31 cells after 48 hrs by sulforhodamine B assay; conditions: UO-31, 48 h; summary of the method: as §1
[20] = Growth inhibition of human NCI-ADR-RES cells after 48 hrs by sulforhodamine B assay; summary of the method: as §1
[21] = Growth inhibition of human OVCAR3 cells after 48 hrs by sulforhodamine B assay; conditions: OVCAR-3, 48 h; summary of the method: as §2
[22] = Growth inhibition of human HOP92 cells after 48 hrs by sulforhodamine B assay; conditions: HOP-92, 48 h; summary of the method: as §1
[23] = tested on: A498; test: Growth inhibition of human A498 cells after 48 hrs by sulforhodamine B assay; conditions: A498, 48 h; summary of the method: as §2
[24] = tested on: K562; test: Growth inhibition of human K562 cells after 48 hrs by sulforhodamine B assay; conditions: K562, 48 h; summary of the method: as §1
[25] = tested on: SK-MEL-2; test: Growth inhibition of human SK-MEL-2 cells after 48 hrs by sulforhodamine B assay; conditions: SK-MEL-2, 48 h; summary of the method: as §1
[26] = Growth inhibition of human RPMI8226 cells after 48 hrs by sulforhodamine B assay; conditions: RPMI-8226, 48 h; summary of the method: as §1
[27] = tested on: MDA-MB-468; test: Growth inhibition of human MDA-MB-468 cells after 48 hrs by sulforhodamine B assay; conditions: MDA-MB-468, 48 h; summary of the method: as §1
[28] = Growth inhibition of human HCT116 cells after 48 hrs by sulforhodamine B assay; conditions: HCT-116, 48 h; summary of the method: as §1
[29] = tested on: NCI-H23; test: Growth inhibition of human NCI-H23 cells after 48 hrs by sulforhodamine B assay; conditions: NCI-H23, 48 h; summary of the method: as §1
[30] = tested on: SR; test: Growth inhibition of human SR cells after 48 hrs by sulforhodamine B assay; summary of the method: as §1
[31] = Growth inhibition of human PC3 cells after 48 hrs by sulforhodamine B assay; conditions: PC-3, 48 h; summary of the method: as §1
[32] = tested on: CCRF-CEM; test: Growth inhibition of human CCRF-CEM cells after 48 hrs by sulforhodamine B assay; summary of the method: as §1
[33] = Growth inhibition of human SW620 cells after 48 hrs by sulforhodamine B assay; conditions: SW-620, 48 h; summary of the method: as §1
[34] = Growth inhibition of human HL-60(TB) cells after 48 hrs by sulforhodamine B assay; conditions: HL-60, 48 h; summary of the method: as §1
[35] = Growth inhibition of human SF295 cells after 48 hrs by sulforhodamine B assay; conditions: SF-295, 48 h; summary of the method: as §1
[36] = Growth inhibition of human COLO205 cells after 48 hrs by sulforhodamine B assay; conditions: COLO 205, 48 h; summary of the method: as §1
[37] = tested on: CAKI-1; test: Growth inhibition of human CAKI-1 cells after 48 hrs by sulforhodamine B assay; conditions: CAKI-1, 48 h; summary of the method: as §1
[38] = read-out: LD50 (the source's name)

## COc1cc(-c2n[nH]nc2-c2ccc3c(c2)OCO3)cc(OC)c1OC
[1]
  GI50: 490 nM
[1]; read-out: LD50
  LC50 (concentration killing 50% of cells): > 100000 nM
[2]
  GI50: 340 nM
[2]; [38]
  CC50: > 100000 nM
[3]
  GI50: 340 nM
[3]; read-out: LD50
  LC50 (concentration killing 50% of cells): > 100000 nM
[4]
  GI50: > 100000 nM
[4]; [38]
  CC50: > 100000 nM
[5]
  GI50: 90 nM
[5]; read-out: LD50
  LC50 (concentration killing 50% of cells): > 100000 nM
[6]
  GI50: 530 nM
[6]; [38]
  CC50: > 100000 nM
[7]
  GI50: 70 nM
[7]; read-out: LD50
  LC50 (concentration killing 50% of cells): > 100000 nM
[8]
  GI50: 710 nM
[8]; [38]
  CC50: > 100000 nM
[9]
  GI50: 130 nM
[9]; [38]
  CC50: > 100000 nM
[10]
  GI50: 350 nM
[10]; [38]
  CC50: > 100000 nM
[11]
  GI50: 300 nM
[11]; [38]
  CC50: > 100000 nM
[12]
  GI50: 390 nM
[12]; read-out: LD50
  LC50 (concentration killing 50% of cells): > 100000 nM
[13]
  GI50: 80 nM
[13]; [38]
  CC50: > 100000 nM
[14]
  GI50: > 100000 nM
[14]; [38]
  CC50: > 100000 nM
[15]
  GI50: 550 nM
[15]; [38]
  CC50: > 100000 nM
[16]
  GI50: 290 nM
[16]; [38]
  CC50: > 100000 nM
[17]
  GI50: 80 nM
[17]; [38]
  CC50: > 100000 nM
[18]
  GI50: > 100000 nM
[18]; [38]
  CC50: > 100000 nM
[19]
  GI50: 660 nM
[19]; read-out: LD50
  LC50 (concentration killing 50% of cells): > 100000 nM
[20]
  GI50: 80 nM
[20]; [38]
  CC50: > 100000 nM
[21]
  GI50: 430 nM
[21]; read-out: LD50
  LC50 (concentration giving 50% net cell kill): > 100000 nM
[22]
  GI50: 120 nM
[22]; [38]
  CC50: > 100000 nM
[23]
  GI50: 340 nM
[23]; read-out: LD50
  LC50 (50% net cell kill): > 100000 nM
[24]
  GI50: 50 nM
[24]; [38]
  CC50: > 100000 nM
[25]
  GI50: 20 nM
[25]; [38]
  CC50: > 100000 nM
[26]
  GI50: 330 nM
[26]; [38]
  CC50: > 100000 nM
[27]
  GI50: 230 nM
[27]; [38]
  CC50: > 100000 nM
[28]
  GI50: 180 nM
[28]; [38]
  CC50: > 100000 nM
[29]
  GI50: 770 nM
[29]; read-out: LD50
  LC50 (concentration giving 50% cell kill): > 100000 nM
[30]
  GI50: 40 nM
[30]; read-out: LD50
  LC50 (concentration giving 50% net cell kill): > 100000 nM
[31]
  GI50: 260 nM
[31]; [38]
  CC50: > 100000 nM
[32]
  GI50: 280 nM
[32]; read-out: LD50
  LC50 (concentration killing 50% of cells): > 100000 nM
[33]
  GI50: 110 nM
  LD50 (concentration killing 50% of cells): > 100 µM
[34]
  GI50: 200 nM
[34]; [38]
  CC50: > 100000 nM
[35]
  GI50: 100 nM
[35]; [38]
  CC50: > 100000 nM
[36]
  GI50: 310 nM
[36]; [38]
  CC50: > 100000 nM
[37]
  GI50: 320 nM
[37]; [38]
  CC50: > 100000 nM
